Data as given in ChEMBL document CHEMBL1136463, “The relationship between physicochemical properties, in vitro activity and pharmacokinetic profiles of analogues of diamine-containing efflux pump inhibitors” (Bioorg Med Chem Lett, 2003).

Experiments:
[1] = Ionization constant (pKa2) of compound was determined; format: physicochemical; conditions: read-out: pKa2
Rattus norvegicus [2] = assay: Area under curve (AUC) at a dose 1 mg/kg was determined in rat kidney; format: ADME, organism-based; parameters: dose 1 mg/kg; conditions: in vivo
How it was run: (§1)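 Male Sprague–Dawley rats with femoral and jugular venous catheters (5 rats), dosed alone or in cassettes of up to five compounds by 2 h constant-rate femoral vein infusion at 1 to 10 mg/kg. One rat killed at 0.25, 2, 8, 16 and 24 h after infusion start. Liver, kidney and lung homogenates assayed by HPLC/MS/MS. Tissue AUC0–24 h normalized to 1 mg/kg.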

[3] = Ionization constant (pKa1) of compound was determined; format: physicochemical; conditions: read-out: pKa1
Rattus norvegicus [4] = assay: Area under curve (AUC) at a dose 1 mg/kg was determined in rat lung; format: ADME, organism-based; parameters: dose 1 mg/kg; conditions: in vivo; how it was run: as §1
Rattus norvegicus [5] = assay: Area under curve (AUC) at a dose 1 mg/kg was determined in rat liver; format: ADME, organism-based; parameters: dose 1 mg/kg; conditions: in vivo; how it was run: as §1
Pseudomonas aeruginosa = assay: Minimum potentiation concentration required to reduce (potentiate) the activity of antibacterial drug-levofloxacin for Pseudomonas aeruginosa by n-fold in the absence of horse serum; format: functional
[6] = Partition coefficient (logP); format: physicochemical; conditions: octanol/water
[7] = Partition coefficient (logD); format: physicochemical; conditions: octanol/water
[8] = T1/2 (half life) of compound after 2 hr iv infusion of 8.4 mg/kg in three rat; format: ADME, organism-based; parameters: dose 8.4 mg/kg, route intravenous; conditions: in vivo
[9] = Clearance (Cl) of compound after 2 h iv infusion of 8.4 mg/kg in three rat; format: ADME, organism-based; parameters: dose 8.4 mg/kg, route intravenous; conditions: in vivo
[10] = Steady state volume distribution (Vss) of compound after 2 hr iv infusion of 8.4 mg/kg in three rat; format: ADME, organism-based; parameters: dose 8.4 mg/kg, route intravenous; conditions: in vivo, read-out: Vss

| pKa [1] | AUC (Rattus norvegicus [2]) [mg·h/kg] | pKa [3] | AUC (Rattus norvegicus [4]) [mg·h/kg] | AUC (Rattus norvegicus [5]) [mg·h/kg] | logP [6] | logD [7] | half-life [8] [min] | clearance [9] [mL/min/kg] | Vd [10] [L/kg] | Compound | MPC (Pseudomonas aeruginosa) [µg/mL] |
| --- | --- | --- | --- | --- | --- | --- | --- | --- | --- | --- | --- |
| 7.1 | 79 | 8.1 | 3 | 20 | 1.8 | 0.9 |  |  |  | NCC(=O)N1C[C@@H](N)C[C@@H]1C(=O)N[C@H](CCc1ccccc1)C(=O)Nc1cnc2ccccc2c1 | 10 |
| 6.3 |  | 8.2 |  |  |  |  |  |  |  | NCC(=O)N1CCNCC1C(=O)N[C@H](CCc1ccccc1)C(=O)Nc1cnc2ccccc2c1 (stereo partly drawn) | 20 |
|  | 133 |  | 5 | 176 | 2.8 | 1.9 |  |  |  | Cc1cc2nc([C@@H](CCc3ccccc3)NC(=O)[C@H]3C[C@H](N)CN3C(=O)CN)[nH]c2cc1C | 5 |
| 7.2 | 96 | 8.2 | 4 | 12 | 1.4 | 0.5 |  |  |  | NCC(=O)N1C[C@@H](N)C[C@@H]1C(=O)N[C@H](CCc1ccccc1)C(=O)Nc1ccc2ncccc2c1 | 20 |
|  | 8.5 |  |  | 5.5 |  |  |  |  |  | C[C@@H](N)C(=O)N[C@H](CCc1ccccc1)C(=O)Nc1cnc2ccccc2c1 |  |
| 7.7 | 100 | 9 | 4 | 26 | 1.2 | -0.5 |  |  |  | NCC(=O)N1C[C@@H](CN)C[C@@H]1C(=O)N[C@H](CCc1ccccc1)C(=O)Nc1ccc2ncccc2c1 | 10 |
| 5.2 | 25 | 8.8 | 14 | 13 | 2.3 | 1.1 |  |  |  | N[C@@H]1CN[C@@H](C(=O)N[C@H](CCc2ccccc2)C(=O)Nc2cnc3ccccc3c2)C1 | >40 |
| 5.4 |  | 8.5 |  |  |  |  |  |  |  | NCC(=O)N1CCNC(C(=O)N[C@H](CCc2ccccc2)C(=O)Nc2cnc3ccccc3c2)C1 (stereo partly drawn) | >40 |
| 6.3 |  | 9.3 |  |  |  |  |  |  |  | N[C@@H]1CN[C@@H](CC(=O)N[C@H](CCc2ccccc2)C(=O)Nc2cnc3ccccc3c2)C1 | 5 |
| 6.8 |  | 9.6 |  |  |  |  |  |  |  | NC[C@@H]1CN[C@@H](C(=O)N[C@H](CCc2ccccc2)C(=O)Nc2cnc3ccccc3c2)C1 | 5 |
| 6.9 | 56 | 9.6 | 15 | 22 | 2.3 | 0.5 | 43.8 | 26.7 | 0.5 | NC[C@@H]1CN[C@@H](C(=O)N[C@H](CCc2ccccc2)C(=O)Nc2ccc3ncccc3c2)C1 | 10 |
